Laboratory results taken from ChEMBL document CHEMBL1124248, “Preparation and antischistosomal and antitumor activity of hycanthone and some of its congeners. Evidence for the mode of action of hycanthone” (1988).
Several values for one entry are separate records, joined by “and”; a condition that tells them apart may be missing. Equal entries are not always repeated.

Assays:
Assay type in all cases: functional
Mus musculus [1] = experiment: In vivo antitumor activity against p-388 lymphocytic leukemia in mice at 50 mg/kg
Outline: (§1)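 Murine P388 lymphocytic leukemia model tested by the National Cancer Institute. Compound given once daily for 9 days; activity expressed as T/C.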

Mus musculus [2] = experiment: In vivo antitumor activity against p-388 lymphocytic leukemia in mice at 6.25 mg/kg (Duplicate value); outline: as §1
Mus musculus [3] = experiment: In vivo antitumor activity against p-388 lymphocytic leukemia in mice at 12.5 mg/kg (Duplicate value); outline: as §1
Mus musculus [4] = experiment: In vivo antitumor activity against p-388 lymphocytic leukemia in mice at 25 mg/kg (Duplicate value); outline: as §1
Schistosoma mansoni [5] = experiment: Incorporation of 1.3 M *10e6 [3H]uridine in hycanthone(HC) sensitive Schistosoma mansoni
Schistosoma mansoni [6] = experiment: Incorporation of 1.3 [3H]uridine in hycanthone(HC) resistant Schistosoma mansoni
Outline: (§2)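 Adult HC-resistant S. mansoni were treated in vitro, and [3H]uridine incorporation by the worms was measured. Values are % of control. Concentrations are given in M × 10^6.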

Schistosoma mansoni [7] = experiment: Incorporation of 6.3 M*10e6 [3H]uridine in hycanthone(HC) sensitive Schistosoma mansoni
Schistosoma mansoni [8] = experiment: Day 50% survival of worms in culture of HC resistant Schistosoma mansoni
Outline: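 Adult HC-resistant S. mansoni were exposed in vitro and kept in culture. The value is the day by which 50% of worms were dead. Cultures were ended at different times in different experiments. Concentrations are given in M × 10^6.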

Schistosoma mansoni [9] = experiment: Day 50% survival of worms in culture of HC sensitive Schistosoma mansoni
Schistosoma mansoni [10] = experiment: Incorporation of 0.9 M *10e6 [3H]uridine in hycanthone(HC) resistant Schistosoma mansoni; outline: as §2
Schistosoma mansoni [11] = experiment: Incorporation of 0.9 M *10e6 [3H]uridine in hycanthone(HC) sensitive Schistosoma mansoni
Schistosoma mansoni [12] = experiment: Incorporation of 4.5 M*10e6 [3H]uridine in hycanthone(HC) sensitive Schistosoma mansoni
Schistosoma mansoni [13] = experiment: Incorporation of 4.5M*10e6 [3H]uridine in hycanthone(HC) resistant Schistosoma mansoni; outline: as §2
Mus musculus [14] = experiment: In vivo antitumor activity against p-388 lymphocytic leukemia in mice at 3.12 mg/kg; outline: as §1
Mus musculus [15] = experiment: In vivo antitumor activity against p-388 lymphocytic leukemia in mice at 1.5 mg/kg; outline: as §1
Mus musculus [16] = experiment: In vivo antitumor activity against p-388 lymphocytic leukemia in mice at 12.5 mg/kg; outline: as §1
Mus musculus [17] = experiment: In vivo antitumor activity against p-388 lymphocytic leukemia in mice at 6.25 mg/kg; outline: as §1
Schistosoma mansoni [18] = experiment: Incorporation of 1 M *10e6 [3H]uridine in hycanthone(HC) resistant Schistosoma mansoni; outline: as §2
Schistosoma mansoni [19] = experiment: Incorporation of 5M*10e6 [3H]uridine in hycanthone(HC) resistant Schistosoma mansoni; outline: as §2
Schistosoma mansoni [20] = experiment: Incorporation of 5M*10e6 [3H]uridine in hycanthone(HC) sensitive Schistosoma mansoni
Schistosoma mansoni [21] = experiment: Incorporation of 1 M *10e6 [3H]uridine in hycanthone(HC) sensitive Schistosoma mansoni
Mus musculus [22] = experiment: In vivo antitumor activity against p-388 lymphocytic leukemia in mice at 1.50 mg/kg; conditions: dose 1.5 mg/kg; outline: as §1
Schistosoma mansoni [23] = experiment: Incorporation of 1.1 M *10e6 [3H]uridine in hycanthone(HC) resistant Schistosoma mansoni; outline: as §2
Schistosoma mansoni [24] = experiment: Incorporation of 1.1 M *10e6 [3H]uridine in hycanthone(HC) sensitive Schistosoma mansoni
Schistosoma mansoni [25] = experiment: Incorporation of 5.5 M*10e6 [3H]uridine in hycanthone(HC) resistant Schistosoma mansoni; outline: as §2
Schistosoma mansoni [26] = experiment: Incorporation of 5.5 M*10e6 [3H]uridine in hycanthone(HC) sensitive Schistosoma mansoni

With CCN(CC)CCNc1ccc(COC(C)=O)c2sc3ccccc3c(=O)c12 the T/C (Mus musculus [1]) was 118%, the T/C (Mus musculus [2]) was 123% and the T/C (Mus musculus [3]) was 129%. It also gave a T/C (Mus musculus [4]) of 125%, a Control (Schistosoma mansoni [5]) of 13% and a Control (Schistosoma mansoni [6]) of 19%. For the same compound, the Control (Schistosoma mansoni [7]) was 4%, the Effect (Schistosoma mansoni [8]) was >15 days and 7 days and the Effect (Schistosoma mansoni [9]) was 7 days.

For CCN(CC)CCNc1ccc(COC(=O)c2cc([N+](=O)[O-])cc([N+](=O)[O-])c2)c2sc3ccccc3c(=O)c12, the Control (Schistosoma mansoni [10]) was 95%, the Control (Schistosoma mansoni [11]) was 50% and the Control (Schistosoma mansoni [12]) was 0%. For the same compound, the Control (Schistosoma mansoni [13]) was 105%, the Effect (Schistosoma mansoni [8]) was over 17 days and the Effect (Schistosoma mansoni [9]) was 7 days.

For CNC(=O)OCc1ccc(NCCN(C)C)c2c(=O)c3cc(O)ccc3sc12, the T/C (Mus musculus [14]) was 130, the T/C (Mus musculus [15]) was 134 and the T/C (Mus musculus [16]) was 112. The T/C (Mus musculus [17]) was 127.

CCN(CC)CCNc1ccc(COC(=O)Nc2ccccc2)c2sc3ccccc3c(=O)c12 showed a Control (Schistosoma mansoni [18]) of 33%, a Control (Schistosoma mansoni [19]) of 32% and a Control (Schistosoma mansoni [20]) of 7%. The Effect (Schistosoma mansoni [8]) was 12 days, the Effect (Schistosoma mansoni [9]) was 8 days and the T/C (Mus musculus [17]) was 111%. For the same compound, the Control (Schistosoma mansoni [21]) was 18%.

CCCNC(=O)OCc1ccc(NCCN(CC)CC)c2c(=O)c3ccccc3sc12 showed a T/C (Mus musculus [14]) of 117%, a T/C (Mus musculus [22]) of 99% and a Control (Schistosoma mansoni [23]) of 100%. The Control (Schistosoma mansoni [24]) was 40%, the Control (Schistosoma mansoni [25]) was 56% and the Control (Schistosoma mansoni [26]) was 22%. For the same compound, the Effect (Schistosoma mansoni [9]) was >12 days and 10 days and the T/C (Mus musculus [17]) was 134%.
